From ChEMBL document CHEMBL3091459, “Inhibitory effect of the gallotannin corilagin on dextran sulfate sodium-induced murine ulcerative colitis” (J Nat Prod, 2013)
The source made the active and inactive calls. The rule behind the calls is not given here.

Key:
Assay type in all cases: functional, organism-based
Mus musculus [1] = assay: Antiinflammatory activity in ip dosed C57BL/6 mouse assessed as reduction of DSS-induced IL-6 production in colon administered qd on day 6 to 12 post DSS-challenge measured on day 13 by ELISA
Summary of the method: (§1)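 Colitis induced in male C57BL/6 mice with 2.0% (w/v) DSS drinking water for days 0–5, then ip once daily days 6–12 (saline vehicle); 8 mice/group. Day 13: colon homogenized in phosphate buffer with Tween-20, PMSF, benzethonium chloride, EDTA and aprotinin, spun 16000g 15 min at 4 °C. TNF-α, IL-1β, IL-6 and IL-10 measured by ELISA, normalized to Bradford protein, reported as pg/mg.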

Mus musculus [2] = assay: Antiinflammatory activity in ip dosed C57BL/6 mouse assessed as reduction of DSS-induced IL-1beta production in colon administered qd on day 6 to 12 post DSS-challenge measured on day 13 by ELISA; summary of the method: as §1
Mus musculus [3] = assay: Antiulcerative colitis activity in C57BL/6 mouse assessed as recovery of DSS-induced body weight loss at 7.5 to 30 mg/kg, ip qd administered on day 6 to 12 post DSS-challenge measured on day 8
Summary of the method: (§2)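 In male C57BL/6 mice given 2.0% (w/v) DSS in drinking water days 0–5, then dosed ip daily days 6–12 (n = 8), body weight was checked daily. Change was also taken as weight before induction minus weight just before sacrifice on day 13.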

Mus musculus [4] = assay: Antiulcerative colitis activity in C57BL/6 mouse assessed as attenuation of DSS-induced crypt destruction at 7.5 to 30 mg/kg, ip qd administered on day 6 to 12 post DSS-challenge measured on day 13 by hematoxylin/eosin staining-based assay
Summary of the method: (§3)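 DSS colitis (2.0% in drinking water, 5 days) in male C57BL/6 mice treated ip once daily days 6–12, n = 8. Day 13 colons opened, washed in ice-cold PBS, fixed overnight in 4% paraformaldehyde, paraffin-embedded. 5 μm sections stained with H&E and scored histologically, including inflammation severity.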

Mus musculus [5] = assay: Antiulcerative colitis activity in C57BL/6 mouse assessed as inhibition of DSS-induced shortening of colon length at 30 mg/kg, ip qd administered on day 6 to 12 post DSS-challenge measured on day 13; parameters: dose 30 mg/kg
Summary of the method: (§4)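 Mice (male C57BL/6, 20–24 g) drank 2.0% DSS for 5 days. Animals with weight loss, diarrhea and bleeding on day 6 were randomized and given ip doses once daily to day 12, saline as vehicle; n = 8. Colon length was measured after sacrifice on day 13.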

Mus musculus [6] = assay: Antiulcerative colitis activity in DSS-induced acute colitis C57BL/6 mouse model assessed as decrease in disease activity index at 15 to 30 mg/kg, ip qd administered on day 6 to 12 post DSS-challenge measured on day 13
Mus musculus [7] = assay: Antiapoptotic activity in C57BL/6 mouse assessed as reduction of DSS-induced cleaved caspase-9 level in colon at 7.5 to 30 mg/kg, ip qd administered on day 6 to 12 post DSS-challenge measured on day 13 by Western blotting analysis
Summary of the method: (§5)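 Male C57BL/6 mice (7–8 wk) given 2.0% (w/v) DSS in drinking water days 0–5. Colitic mice were selected on day 6 and dosed ip once daily, days 6–12, saline vehicle; n = 8/group. Day 13: colon homogenized in RIPA, 50 μg protein run on 10–12% SDS-PAGE. Blots probed for cleaved caspase-3/-9, detected by ECL, β-actin for loading, densitometry; n = 5.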

Mus musculus [8] = assay: Antiulcerative colitis activity in C57BL/6 mouse assessed as attenuation of DSS-induced lesions formation at 7.5 to 30 mg/kg, ip qd administered on day 6 to 12 post DSS-challenge measured on day 13 by hematoxylin/eosin staining-based assay; summary of the method: as §3
Mus musculus [9] = assay: Antiinflammatory activity in ip dosed C57BL/6 mouse assessed as reduction of DSS-induced TNF-alpha production in colon administered qd on day 6 to 12 post DSS-challenge measured on day 13 by ELISA; summary of the method: as §1
Mus musculus [10] = assay: Antiapoptotic activity in C57BL/6 mouse assessed as reduction of DSS-induced cleaved caspase-3 level in colon at 7.5 to 30 mg/kg, ip qd administered on day 6 to 12 post DSS-challenge measured on day 13 by Western blotting analysis; summary of the method: as §5
Mus musculus [11] = assay: Antiulcerative colitis activity in C57BL/6 mouse assessed as recovery of DSS-induced body weight loss at 7.5 to 30 mg/kg, ip qd administered on day 6 to 12 post DSS-challenge measured on day 9; summary of the method: as §2
Mus musculus [12] = assay: Antiulcerative colitis activity in C57BL/6 mouse assessed as attenuation of DSS-induced inflammatory cell infiltration at 7.5 to 30 mg/kg, ip qd administered on day 6 to 12 post DSS-challenge measured on day 13 by hematoxylin/eosin staining-based assay; summary of the method: as §3
Mus musculus [13] = assay: Antiinflammatory activity in DSS-treated C57BL/6 mouse assessed as effect on IL-10 production in colon at 7.5 to 30 mg/kg, ip qd administered on day 6 to 12 post DSS-challenge measured on day 13 by ELISA; summary of the method: as §1
Mus musculus [14] = assay: Antiinflammatory activity in DSS-induced acute colitis C57BL/6 mouse model assessed as upregulation of IkappaB-alpha protein expression at 15 to 30 mg/kg, ip qd administered on day 6 to 12 post DSS-challenge measured on day 13 by Western blotting analysis
Summary of the method: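 Male C57BL/6 mice received 2.0% DSS water for 5 days, then daily ip dosing in saline on days 6–12. On day 13, colon tissue was homogenized in ice-cold RIPA (0.1 g/mL). 50 μg protein was blotted on nitrocellulose and probed for IκBα overnight at 4 °C. ECL detection, normalized to β-actin by densitometry; n = 5.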

Mus musculus [15] = assay: In vivo inhibition of myeloperoxidase activity in colon homogenates of DSS-induced acute colitis C57BL/6 mouse model at 7.5 to 30 mg/kg, ip qd administered on day 6 to 12 post DSS-challenge measured on day 13
Summary of the method: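 Day 13 colons from DSS-colitic male C57BL/6 mice (2.0% DSS for 5 days; ip daily days 6–12; n = 8) were homogenized in 0.5% HTAB (1 mL/100 mg) and spun 19000g 15 min at 4 °C. Supernatant was mixed with 50 mmol pH 6.0 phosphate buffer containing 0.0005% o-dianisidine and 0.1% H2O2. Rate of OD460 change at 25 °C was read and expressed as units/g wet tissue.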

Mus musculus [16] = assay: Antiulcerative colitis activity in ip dosed C57BL/6 mouse assessed as inhibition of DSS-induced shortening of colon length administered qd on day 6 to 12 post DSS-challenge measured on day 13; summary of the method: as §4

With `O=C(O[C@@H]1O[C@@H]2COC(=O)c3cc(O)c(O)c(O)c3-c3c(cc(O)c(O)c3O)C(=O)O[C@H]([C@H]1O)[C@@H]2O)c1cc(O)c(O)c(O)c1` the Activity (Mus musculus [1]) was “Dose-dependent effect”, the Activity (Mus musculus [2]) was “Dose-dependent effect” and the Activity (Mus musculus [3]) was “Active”. For the same compound, the Activity (Mus musculus [4]) was “Active”, the inhibition (Mus musculus [5]) was “Active” and the Activity (Mus musculus [6]) was “Active”. The Activity (Mus musculus [7]) was “Active”, the Activity (Mus musculus [8]) was “Active” and the Activity (Mus musculus [9]) was “Dose-dependent effect”. The Activity (Mus musculus [10]) was “Active”, the Activity (Mus musculus [11]) was “Active” and the Activity (Mus musculus [12]) was “Active”. For the same compound, the Activity (Mus musculus [13]) was “inactive”, the Activity (Mus musculus [14]) was “Active” and the inhibition (Mus musculus [15]) was “Active”. For the same compound, the inhibition (Mus musculus [16]) was “Dose-dependent effect”.
